Compounds with a hit are over-represented: about 9.6% of the library has one in this group of screens.
HCT116 PTEN-null – growth suppression of PTEN-null HCT116, primary screen, cell-based, CellTiter-Glo. HCT116 PTEN-null viability, 60 h; hits give low values. viability, % at 10 µM. 140,000 tested, 1.2% active. AID 827, 2007;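 active means viability at or below a set limit, 4 SD under the median of all tested compounds, cut at about 3.7% in these data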;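 further: PTEN knockout HCT116 line with beta catenin targeted HCT116 as companion control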
Lmaj promast – Leishmania major promastigote growth inhibition, primary screen. Leishmania major promastigotes, resazurin fluorescence viability. inhibition, % at 10 µM. 200,000 tested, 9% active. AID 1063, 2008; in the data active means inhibition above about 50%;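 further: promastigotes grown with compound for 44 hours at 28 °C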
PMI activator – activators of human PMI, primary screen, biochemical, fluorescence intensity, near-Km mannose 6-phosphate; Mannose-6-phosphate isomerase (Homo sapiens), P34949; AID 1214, 2008; 190,000 tested, 0.005% active; activation factor at 20 µM; purified human PMI, coupled resazurin fluorescence, 20 min; hits give high values; 1 = vehicle control, 0 substrate-free wells;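 active means activation factor of 2 or more at 20 µM, relative to plate controls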
Target sequence (P34949 whole entry, looked up): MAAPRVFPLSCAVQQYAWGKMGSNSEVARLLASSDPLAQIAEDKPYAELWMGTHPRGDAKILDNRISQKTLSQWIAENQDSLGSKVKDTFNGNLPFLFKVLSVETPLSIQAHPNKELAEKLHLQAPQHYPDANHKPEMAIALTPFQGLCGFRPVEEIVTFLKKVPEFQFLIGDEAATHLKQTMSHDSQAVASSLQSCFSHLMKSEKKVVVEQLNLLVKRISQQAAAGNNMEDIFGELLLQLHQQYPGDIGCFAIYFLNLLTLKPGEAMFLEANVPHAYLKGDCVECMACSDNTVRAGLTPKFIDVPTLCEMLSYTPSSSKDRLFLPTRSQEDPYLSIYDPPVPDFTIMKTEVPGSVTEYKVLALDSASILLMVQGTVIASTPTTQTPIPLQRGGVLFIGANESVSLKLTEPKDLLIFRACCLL
bCat KO growth – primary screen for growth suppressors in beta-catenin knockout HCT116 cells (colon tumor, human) | HCT116 beta-catenin knockout viability, CellTiter-Glo, 60 h; hits give low values | viability, % at 10 µM | 140,000 tested, 1.5% active | AID 818, 2007;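 active means viability at or under a set limit, the compound median less 4 SD, cut at about 6% in these data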;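 further: 0% = Hyamine 1622 control at 20 µM and 100% = untreated cell control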
PMI act hi M6P – human PMI activators, high substrate, primary screen, biochemical, fluorescence intensity, near-saturating mannose 6-phosphate. AID 1216, 2008. Mannose-6-phosphate isomerase (Homo sapiens), P34949. activation factor at 20 µM. coupled PMI enzyme assay, resazurin fluorescence, 20 min; hits give high values; 1 = untreated enzyme, 0 = substrate-free blank. 190,000 tested, 0.34% active;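 active means activation factor of 2 or more at 20 µM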
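Test system: human phosphomannose isomerase with PGI, G6PDH, diaphorase coupling enzymes / Doses: 20 µM compound, 1% DMSO / Times: enzyme reaction with compound 20 min at room temperature / Measured by: Diaphorase-driven resazurin-to-resorufin fluorescence, excitation 544, emission 590 nm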
Active calls of the source: *; nt = no result shown.

SMILES	HCT116 PTEN-null	Lmaj promast	PMI activator	bCat KO growth	PMI act hi M6P
CC1CC(C)CN(c2cc3c(cc2[N+](=O)[O-])C(=O)N(c2ccccc2)C3=O)C1 (configuration not stated)	103	85*	1.1	82	1.1
O=C(Nc1cccc(Cl)c1)OCc1cncs1	89	78*	0.9	78	0.9
COc1ccc(-c2n[nH]c(C)c2-c2cnn(-c3ccccc3)c2)c(O)c1	87	-12	0.8	86	0.9
CC(CCCC(C)(C)O)NC(=O)c1cc(COc2ccc3ncccc3c2)on1 (configuration not stated)	nt	4	0.9	nt	0.9
Cc1ccc(S(=O)(=O)N/N=C2\C(=O)C3(C)CCC2C3(C)C)cc1 (configuration not stated)	nt	0	1.8	nt	2.1*
Cc1ccc(CNc2ccc(O)cc2)cc1	24	99*	0.5	37	0.7
CN(C)c1ccc(/C=N/N2C(=S)SC(C)(C)C2N(O)C(=O)Nc2ccc([N+](=O)[O-])cc2)cc1 (configuration not stated)	84	44	0.9	78	0.9
Cc1ccccc1OCC(=O)NCCN1CCCC1	96	-2	1.1	88	1.1
COc1cc(NC(=O)Nc2ccc3c(c2)OCO3)cc(OC)c1OC	nt	-6	1	nt	0.9
Cc1ccc(C(=O)N(Cc2ccc3c(c2)OCO3)Cc2nc3ccccc3c(=O)[nH]2)cc1	81	96*	1	89	1
CC(Sc1nc(N)cc(=O)[nH]1)C(=O)Nc1cccc(Cl)c1 (configuration not stated)	89	56*	0.9	89	0.9
COc1ccc(Nc2ncc(C(=O)N3CCN(Cc4ccccc4)CC3)c3ccccc23)cc1	3.4*	25	1	3.9*	1
CCN(CCO)C(=O)CC(c1ccccc1)c1cc(Br)ccc1O (configuration not stated)	99	50*	1.1	95	1.1
CCOc1ccc(S(=O)(=O)N2CCOCC2)cc1[N+](=O)[O-]	nt	-1	1	nt	0.9
CC(C)COc1ccc(Br)cc1CNC(C)(C)C	nt	21	0.9	nt	1
Cc1cccc(NC(=O)CSc2nsc(SCC(=O)Nc3cccc(C)c3)c2C#N)c1	87	69*	0.8	89	0.9
OCCCCNCc1ccc(OCc2ccccc2Cl)cc1	70	97*	0.9	71	0.9
CC(C)(C)c1ccc(OCCCC(=O)Nc2ccc(S(N)(=O)=O)cc2)cc1	nt	73*	1	nt	0.9
Cc1ccc(S(=O)(=O)N2CCC(C(=O)Nc3nnc(C45CC6CC(CC(C6)C4)C5)s3)CC2)cc1	76	-6	1	64	1
O=C(CSc1nnc(-c2ccc(S(=O)(=O)N3CCCC3)cc2)o1)NCc1ccco1	103	88*	1	104	0.9
COc1ccc(C(c2nnnn2Cc2ccc(F)cc2)N2CCN(c3ccccc3)CC2)cc1 (configuration not stated)	61	74*	1	71	1
Cc1cc(C)n2nc(CC(=O)NCc3ccccc3Cl)nc2n1	98	-7	0.9	90	1
COc1ccc(CN2C3CCCC2CC(NC(=O)Nc2ccccc2)C3)cc1 (configuration not stated)	90	94*	1	91	1
O=C(CONS(=O)(=O)c1ccc(Cl)cc1)NCCNc1ncc(C(F)(F)F)cc1Cl	nt	1	0.8	nt	0.8
CC1CCc2c(nc3ncnn3c2NCCc2ccccc2F)C1 (configuration not stated)	nt	18	nt	nt	nt
SMILES	HCT116 PTEN-null	Lmaj promast	PMI activator	bCat KO growth	PMI act hi M6P
O=C(Nc1ccn(Cc2cccc3ccccc23)n1)c1cccnc1	nt	3	1	nt	1
Cc1c(NC(=O)C(C)OC(=O)CCC2CCCC2)c(=O)n(-c2ccccc2)n1C (configuration not stated)	nt	-7	0.9	nt	0.9
COc1cccc(-n2cnc3c(sc4nc(N5CCOCC5)c5c(c43)CCCC5)c2=O)c1	nt	33	0.9	nt	1
Cc1ccc(S(=O)(=O)N/N=C\c2cc([N+](=O)[O-])ccc2Cl)cc1	83	-7	1.5	76	2*
CC1=CC(C)(C)N(S(=O)(=O)c2ccc(F)cc2)c2ccccc21	21	48	0.9	18	0.9
N#CC1=C(N)NC(=S)C(C(N)=O)C1c1ccc([N+](=O)[O-])cc1 (configuration not stated)	nt	0	0.9	nt	0.8
CCOCCCNC(=O)NC(=O)CN1CCN(S(=O)(=O)c2ccc3c(c2)OCCO3)CC1	nt	-2	0.9	nt	0.9
Cc1ccc(-n2nnnc2C(Cl)(Cl)c2nnnn2-c2ccc(C)cc2)cc1	1.3*	9	0.8	1.8*	0.7
CCCCCCOc1ccc(/C=c2\s/c(=C(/C#N)C(=O)NCc3ccco3)n(-c3ccccc3)c2=O)cc1	7	50	1.1	4.7*	1.1
COc1ccc(N2CCN(CCNC(=O)CCS(=O)(=O)c3cccc4nsnc34)CC2)cc1	104	11	1	88	0.8
Cc1ccc(NC(=S)N(CCN2CCCCC2)Cc2ccco2)cc1	91	10	1	69	0.9
COc1cc(-c2nc(-c3ccc4c(c3)-c3ccccc3S4(=O)=O)c(-c3ccccc3)[nH]2)cc(OC)c1OC	69	99*	0.8	69	0.8
COc1cccc(CNC(=O)C(C(=O)NCc2cccc(OC)c2)c2ncc(C(F)(F)F)cc2Cl)c1	nt	1	1.1	nt	1.1
O=C(CN(Cc1cccs1)S(=O)(=O)c1ccc(S(=O)(=O)NC2CCCCC2)cc1)Nc1ccccc1	76	41	1	78	1.1
CCOc1ccccc1CN1CCN(S(=O)(=O)CC)CC1	92	82*	1	88	1
CCC(OCC(O)CN1CCN(CCN2C(=O)c3cccc4cccc(c34)C2=O)CC1)c1ccccc1 (configuration not stated)	9	97*	1.3	5.9*	1.4
Cc1ccc2c(Cl)cc(Cl)c(OCC(=O)Nc3cc(S(=O)(=O)N(C)C)ccc3C)c2n1	31	69*	0.8	25	0.9
COCCn1c(C)cc(C(=O)CSc2nc(C)nc3sc4c(c23)CCC4)c1C	nt	-2	nt	nt	nt
CCCCCCCOC(=O)c1nc(Cl)c(Cl)c(N)c1Cl	100	2	0.8	92	0.8
CCOC(=O)c1c(C)[nH]c(C)c1C(=O)COC(=O)c1cccc(S(=O)(=O)NC)c1	83	80*	0.9	83	1
O=C(/C=C/c1cccs1)c1cc(Br)ccc1OC(=O)N1CCOCC1	5	72*	1	6	1
CC(C)(C)C(=O)NCCc1nc2ccccc2n1CC(=O)c1ccc(Cl)cc1	83	26	1.1	89	1.1
O=C(NC1CCCc2ccccc21)c1cccc(S(=O)(=O)N2CCOCC2)c1 (configuration not stated)	nt	-1	1	nt	0.9
COc1cc(CCCN2C(=S)NC[C@@H]2c2ccccc2)cc(OC)c1OC	nt	6	0.9	nt	1
COc1ccc2[nH]c(=O)c(C(c3nnnn3C(C)(C)C)N(Cc3ccco3)CC3CCCO3)cc2c1 (configuration not stated)	33	2	0.9	43	0.9
CC(NS(=O)(=O)c1cccc(Cl)c1)C(=O)N(C)C1CCN(C)CC1 (configuration not stated)	nt	-1	1	nt	1.1
CCOC(=O)CSC1=N/C(=C\c2ccc(OC)c(OC)c2)C(=O)N1C	99	2	1	99	1
COc1ccc(/C=N/Nc2nc(N3CCCC3)nc(N3CCCC3)n2)cc1	86	63*	1.1	73	1
Cn1cnnc1SCC(=O)Nc1ncc(C(F)(F)F)cc1Cl	nt	3	1.4	nt	1.2
